Test results from ChEMBL document CHEMBL1806366, “Synthesis and structure-activity relationship of new 1,5-dialkyl-1,5-benzodiazepines as cholecystokinin-2 receptor antagonists” (Bioorg Med Chem, 2011).
In brackets after ≈: the same amount, converted by molar mass.

How the values were obtained:
[1] = molecular target: T1, Cholecystokinin receptor type A (Rattus norvegicus, UniProt P30551); assay: Displacement of [3H]CCK8 from rat pancreas CCK1 receptor at by liquid scintillation counting
T1 sequence (P30551 whole entry): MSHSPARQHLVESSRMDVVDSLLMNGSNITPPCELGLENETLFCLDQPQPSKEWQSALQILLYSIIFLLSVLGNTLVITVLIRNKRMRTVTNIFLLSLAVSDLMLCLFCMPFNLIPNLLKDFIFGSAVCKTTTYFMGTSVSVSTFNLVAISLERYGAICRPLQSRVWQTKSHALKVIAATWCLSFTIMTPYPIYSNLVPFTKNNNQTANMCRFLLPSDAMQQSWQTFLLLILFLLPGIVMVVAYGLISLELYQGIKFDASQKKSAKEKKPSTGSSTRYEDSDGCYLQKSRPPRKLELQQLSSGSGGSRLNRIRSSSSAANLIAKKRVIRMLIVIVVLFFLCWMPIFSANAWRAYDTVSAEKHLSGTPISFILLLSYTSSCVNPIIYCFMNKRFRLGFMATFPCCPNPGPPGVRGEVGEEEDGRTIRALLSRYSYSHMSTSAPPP
Method in brief: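 Rat pancreas membranes incubated at 37 °C with [³H]-CCK8s at 0.2 nM; nonspecific binding defined with L-364,718. Bound and free ligand separated by filtration over GF/C filters, then counted by liquid scintillation. Ki calculated using Bmax and KD from separate saturation binding isotherms.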

[2] = Selectivity ratio of pKi for guinea pig brain CCK2 receptor to pKi for rat pancreas CCK1
Method in brief: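 Radioligand displacement binding to guinea pig brain membranes (CCK2, incubated at 25 °C) and rat pancreas membranes (CCK1, incubated at 37 °C) with 0.2 nM [³H]-CCK8s. Non-specific binding was defined with L-365,260 (CCK2) or L-364,718 (CCK1). Bound ligand was separated by GF/C filtration and counted by liquid scintillation. Ki values were derived for each subtype, with KD and Bmax taken from separate saturation isotherms.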

[3] = Displacement of [3H]CCK8 from guinea pig brain CCK2 receptor by liquid scintillation counting; design: species or system Cavia porcellus
Method in brief: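 Guinea pig brain membranes incubated at 25 °C with [³H]-CCK8s at 0.2 nM; nonspecific binding defined with L-365,260. Bound and free ligand separated by filtration over GF/C filters, then counted by liquid scintillation. Ki calculated using Bmax and KD from separate saturation binding isotherms.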

[4] = Solubility of the compound at pH 2.4; type: physicochemical; conditions: buffer

SMILES | Ki [1] | Ki selectivity ratio (CCK1 Ki / CCK2 Ki) [2] | pKi [3] | solubility ([4]; read-out: solubility) | solubility [4]
O=C(Nc1ccccc1)NC1C(=O)N(CCN2CCOCC2)c2ccccc2N(CC23CC4CC(CC(C4)C2)C3)C1=O (stereo in doubt; 55) [listing 1 of 2 here] | – | 170 | – | – | –
Cc1cccc(NC(=O)NC2C(=O)N(CCN3CCOCC3)c3ccccc3N(CC3CCCCC3)C2=O)c1 (racemic) | 174 nM | 316 | 9.26 | – | –
Cc1cc(Br)ccc1NC(=O)NC1C(=O)N(CCC(C)C)c2ccccc2N(CCN2CCOCC2)C1=O (racemic) | 537 nM | 38 | 7.85 | – | –
CC(C)CCN1C(=O)C(NC(=O)Nc2ccc(Br)cc2)C(=O)N(CCN2CCOCC2)c2ccccc21 (racemic) | 1070 nM | 295 | 8.44 | – | –
O=C(Nc1ccccc1)NC1C(=O)N(CCN2CCOCC2)c2cc(F)ccc2N(CC23CC4CC(CC(C4)C2)C3)C1=O (single isomer, unassigned; (-)) | – | 1020 | – | – | –
CCN(CC)CCN1C(=O)C(NC(=O)Nc2ccccc2)C(=O)N(CC2CCCCC2)c2ccccc21 (single isomer, unassigned; isomer 1) [listing 1 of 2 here] | 2690 nM | – | 8.23 | – | –
COc1ccc(NC(=O)NC2C(=O)N(CCC(C)C)c3ccccc3N(CCN(C)C)C2=O)cc1 (racemic) | 17400 nM | 1550 | 7.95 | – | –
O=C(Nc1ccc(F)cc1)NC1C(=O)N(CCN2CCOCC2)c2ccccc2N(CC23CC4CC(CC(C4)C2)C3)C1=O (racemic) [listing 1 of 2 here] | – | 646 | – | – | –
CC(C)CCN1C(=O)C(NC(=O)Nc2ccccc2)C(=O)N(CCN2CCCCC2)c2ccccc21 (racemic) | 2040 nM | 302 | 8.17 | – | –
CCOc1ccc(NC(=O)NC2C(=O)N(CCC(C)C)c3ccccc3N(CCN3CCOCC3)C2=O)cc1 (racemic) | > 10000 nM | 148 | 7.17 | – | –
O=C(Nc1ccccc1)NC1C(=O)N(CCN2CCCC2)c2ccccc2N(CC23CC4CC(CC(C4)C2)C3)C1=O (racemic) | 9550 nM | 9120 | 8.98 | – | –
CC(C)CCN1C(=O)C(NC(=O)Nc2ccccc2C(C)C)C(=O)N(CCN2CCOCC2)c2ccccc21 (racemic) | > 10000 nM | 78 | 6.89 | – | –
CCN(CC)CCN1C(=O)C(NC(=O)Nc2ccccc2)C(=O)N(CC2CCCCC2)c2ccccc21 (single isomer, unassigned; isomer 1) [listing 2 of 2 here] | – | 457 | – | – | –
Cc1cccc(Cl)c1NC(=O)NC1C(=O)N(CCC(C)C)c2ccccc2N(CCN2CCOCC2)C1=O (racemic) | 5130 nM | 44 | 6.93 | – | –
O=C(Nc1ccccc1)NC1C(=O)N(CCN2CCOCC2)c2ccccc2N(CC2CCCCC2)C1=O (racemic) | 347 nM | 126 | 8.56 | – | –
O=C(Nc1ccccc1)NC1C(=O)N(CCN2CCOCC2)c2cc(F)ccc2N(CC23CC4CC(CC(C4)C2)C3)C1=O (single isomer, unassigned; (+)) [listing 2 of 2 here] | – | 46 | – | – | –
O=C(Nc1ccccc1)NC1C(=O)N(CCN2CCOCC2)c2cc(F)ccc2N(CC23CC4CC(CC(C4)C2)C3)C1=O (racemic) [listing 1 of 2 here] | – | 603 | – | – | –
CCN(CC)CCN1C(=O)C(NC(=O)Nc2ccc(F)cc2)C(=O)N(CC23CC4CC(CC(C4)C2)C3)c2ccccc21 (racemic) | 1660 nM | 851 | 8.71 | – | –
O=C(Nc1ccc(F)cc1)NC1C(=O)N(CCN2CCOCC2)c2ccccc2N(CC23CC4CC(CC(C4)C2)C3)C1=O (single isomer, unassigned; (-)) [listing 1 of 2 here] | 1020 nM | – | 9.45 | – | 20 µg/mL (≈ 33.9 µM)
CN(C)CCCN1C(=O)C(NC(=O)Nc2ccccc2)C(=O)N(CC23CC4CC(CC(C4)C2)C3)c2ccccc21 (racemic) | 20400 nM | 5620 | 8.44 | – | –
O=C(Nc1ccc(F)cc1)NC1C(=O)N(CCN2CCOCC2)c2ccccc2N(CC23CC4CC(CC(C4)C2)C3)C1=O (single isomer, unassigned; (+)) [listing 2 of 2 here] | – | 182 | – | – | –
O=C(Nc1ccccc1)NC1C(=O)N(CCN2CCOCC2)c2cc(F)ccc2N(CC23CC4CC(CC(C4)C2)C3)C1=O (racemic) [listing 2 of 2 here] | 2630 nM | – | 8.36 | – | 360 µg/mL (≈ 610 µM)

The remaining lines, values ahead:

Ki [1] | Ki selectivity ratio (CCK1 Ki / CCK2 Ki) [2] | pKi [3] | solubility ([4]; read-out: solubility) | solubility [4] | SMILES
1480 nM | 407 | 8.44 | – | – | CC(C)CCN1C(=O)C(NC(=O)Nc2ccc(C(F)(F)F)cc2)C(=O)N(CCN2CCOCC2)c2ccccc21 (racemic)
2570 nM | – | 7.85 | – | – | O=C(Nc1ccc(F)cc1)NC1C(=O)N(CCN2CCOCC2)c2ccccc2N(CC23CC4CC(CC(C4)C2)C3)C1=O (single isomer, unassigned; (+)) [listing 1 of 2 here]
– | 1180 | – | – | – | CCN(CC)CCN1C(=O)C(NC(=O)Nc2ccccc2)C(=O)N(CC2CCCCC2)c2ccccc21 (stereo in doubt) [listing 1 of 2 here]
1450 nM | 363 | 8.4 | – | – | CC(C)CCN1C(=O)C(NC(=O)Nc2ccc(F)cc2)C(=O)N(CCN2CCOCC2)c2ccccc21 (racemic)
1510 nM | – | 8.99 | – | – | CCN(CC)CCN1C(=O)C(NC(=O)Nc2ccccc2)C(=O)N(CC2CCCCC2)c2ccccc21 (racemic) [listing 1 of 2 here]
– | 8910 | – | – | – | O=C(Nc1ccccc1)NC1C(=O)N(CCN2CCOCC2)c2ccccc2N(CC23CC4CC(CC(C4)C2)C3)C1=O (single isomer, unassigned; (-))
6610 nM | 229 | 7.54 | – | – | COc1ccc(NC(=O)NC2C(=O)N(CCC(C)C)c3ccccc3N(CCN3CCOCC3)C2=O)c(C)c1 (racemic)
2240 nM | – | 7.31 | – | – | O=C(Nc1ccccc1)NC1C(=O)N(CCN2CCOCC2)c2cc(F)ccc2N(CC23CC4CC(CC(C4)C2)C3)C1=O (single isomer, unassigned; (+)) [listing 1 of 2 here]
5130 nM | 646 | 8.1 | – | – | COc1ccc(NC(=O)NC2C(=O)N(CCC(C)C)c3ccccc3N(CCN3CCOCC3)C2=O)cc1 (racemic)
1580 nM | – | 8.03 | – | – | O=C(Nc1ccccc1)NC1C(=O)N(CCN2CCOCC2)c2ccccc2N(CC23CC4CC(CC(C4)C2)C3)C1=O (stereo in doubt; 55) [listing 2 of 2 here]
– | 3550 | – | – | – | O=C(Nc1ccccc1)NC1C(=O)N(CCN2CCOCC2)c2ccccc2N(CC23CC4CC(CC(C4)C2)C3)C1=O (racemic)
468 nM | – | 9.4 | – | – | CCN(CC)CCN1C(=O)C(NC(=O)Nc2ccccc2)C(=O)N(CC2CCCCC2)c2ccccc21 (stereo in doubt) [listing 2 of 2 here]
– | 1480 | – | – | – | CCN(CC)CCN1C(=O)C(NC(=O)Nc2ccccc2)C(=O)N(CC2CCCCC2)c2ccccc21 (racemic) [listing 2 of 2 here]
1410 nM | – | 8.66 | 20 µg/mL (≈ 33.9 µM) | – | O=C(Nc1ccc(F)cc1)NC1C(=O)N(CCN2CCOCC2)c2ccccc2N(CC23CC4CC(CC(C4)C2)C3)C1=O (racemic) [listing 2 of 2 here]
275 nM | 372 | 9.11 | – | – | Cc1cccc(NC(=O)NC2C(=O)N(CCC(C)C)c3ccccc3N(CCN3CCOCC3)C2=O)c1 (racemic)
– | 2880 | – | – | – | O=C(Nc1ccc(F)cc1)NC1C(=O)N(CCN2CCOCC2)c2ccccc2N(CC23CC4CC(CC(C4)C2)C3)C1=O (single isomer, unassigned; (-)) [listing 2 of 2 here]
1020 nM | 525 | 8.71 | – | – | CC(C)CCN1C(=O)C(NC(=O)Nc2ccc(Cl)cc2)C(=O)N(CCN2CCOCC2)c2ccccc21 (racemic)
